Experimental data as given in ChEMBL document CHEMBL2057137, “Lead optimization studies on FimH antagonists: discovery of potent and orally bioavailable ortho-substituted biphenyl mannosides” (J Med Chem, 2012).

What was measured:
[1] = Plasma concentration in mouse at 50 mg/kg, po measured after 6 hrs; type: ADME, organism-based; set-up: dose 50 mg/kg, route oral
How it was run: (§1)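 Oral dosing in mice at 50 mg/kg. Plasma and urine sampled at 30 min and 1, 2, 3, 4, 6 h after dosing. Compound quantified by LC-MS/MS in selected reaction monitoring mode.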

Escherichia coli [2] = assay: Binding affinity to […] Escherichia coli FimH-lectine domain assessed as melting temperature at 100 uM by differential scanning fluorometric assay
How it was run: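 Untagged FimH lectin domain (residues 1–158 of UPEC J96 FimH), 5 µg in a 50 µl reaction of HBS (20mM HEPES pH 7.5, 150mM NaCl). Compound at 100µM final, diluted from DMSO stocks, with SYPRO Orange at 5X final. Controls were FimH alone plus 0.2% DMSO. Melt curve ran from 20–90°C in 0.5 °C steps of 15 s each, with fluorescence read on the HEX channel.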

Mus musculus = assay: Ratio of drug uptake in mouse urine to plasma at 50 mg/kg, po measured after 6 hrs; details: in vivo
[3] = Drug level in mouse urine at 50 mg/kg, po measured after 6 hrs; type: ADME, organism-based; set-up: dose 50 mg/kg, route oral; details: read-out: Drug uptake; how it was run: as §1
[4] = Effective permeability of the compound by PAMPA assay; type: ADME; set-up: unit not given here
Escherichia coli [5] = assay: Antibacterial activity against Escherichia coli K-12 ATCC 25404 assessed as inhibition of biofilm formation after 2 hrs by confocal laser microscopic analysis; type: functional, organism-based; details: Escherichia coli, K-12 ATCC 25404, 2 h
Escherichia coli [6] = assay: Inhibition of Escherichia coli FimH-mediated hemagglutinination of human red blood cells assessed as drug level required for > 90% inhibition of hemagglutinination after 30 mins by hemagglutinination inhibition assay
[7] = Binding affinity to biotinylated Escherichia coli FimH-lectin domain after 30 mins by biolayer interferometry method
How it was run: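 FimH lectin domain biotinylated 1:1, loaded at 50μg/ml in HBS (20mM HEPES pH 7.5, 150mM NaCl) onto streptavidin tips, biocytin-blocked. Compound applied as 7 twofold dilutions in HBS for 10 min association, then 30 min dissociation, 30°C with shaking. Referenced to biocytin-blocked pins for drift and nonspecific binding. Kd from global kinetic fitting.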

Row | SMILES | Tm (Escherichia coli [2]) [°C] | EC>90 (Escherichia coli [6]) [µM] | Kd [7] [nM] | also measured
1 | CNC(=O)c1cccc(-c2ccc(O[C@H]3O[C@H](CO)[C@@H](O)[C@H](O)[C@@H]3O)c(C)c2)c1 | 74.5 | 0.06 | – | concentration at 6 h [1]: 100 nM; Ratio (Mus musculus): 10; concentration at 6 h [3]: 4370 nM; log Pe [4]: -3.89; IC50 (Escherichia coli [5]): 160 nM
2 | CNC(=O)c1cccc(-c2ccc(O[C@H]3O[C@H](CO)[C@@H](O)[C@H](O)[C@@H]3O)c(C(F)(F)F)c2)c1 | 72.3 | 0.03 | – | Ratio (Mus musculus): 10; IC50 (Escherichia coli [5]): 130 nM
3 | CNC(=O)c1cccc(-c2ccc(O[C@H]3O[C@H](CO)[C@@H](O)[C@H](O)[C@@H]3O)c(Cl)c2)c1 | – | 0.12 | – | Ratio (Mus musculus): 10; IC50 (Escherichia coli [5]): 520 nM
4 | COC(=O)c1cncc(-c2ccc(O[C@H]3O[C@H](CO)[C@@H](O)[C@H](O)[C@@H]3O)cc2)c1 | – | 0.19 | – | –
5 | COC(=O)c1csc(-c2ccc(O[C@H]3O[C@H](CO)[C@@H](O)[C@H](O)[C@@H]3O)cc2)c1 | – | 2 | – | –
6 | COC(=O)c1cccc(-c2ccc(O[C@H]3O[C@H](CO)[C@@H](O)[C@H](O)[C@@H]3O)cc2)c1 | 73.4 | – | 0.08 | log Pe [4]: -5.42; IC50 (Escherichia coli [5]): 940 nM
7 | OC[C@H]1O[C@H](Oc2ccc(-c3ccc4ncncc4c3)cc2)[C@@H](O)[C@@H](O)[C@@H]1O | – | 0.38 | – | –
8 | CNC(=O)c1cc(C(=O)NC)cc(-c2ccc(O[C@H]3O[C@H](CO)[C@@H](O)[C@H](O)[C@@H]3O)c(C(F)(F)F)c2)c1 | 76.2 | 0.008 | – | concentration at 6 h [1]: 40 nM; Ratio (Mus musculus): 10; concentration at 6 h [3]: 890 nM; log Pe [4]: -6.27; IC50 (Escherichia coli [5]): 43 nM
9 | OC[C@H]1O[C@H](Oc2ccc(-c3ccc4ccncc4c3)cc2)[C@@H](O)[C@@H](O)[C@@H]1O | – | 0.75 | – | –
10 | O=C(Nc1cccnc1)c1cccc(-c2ccc(O[C@H]3O[C@H](CO)[C@@H](O)[C@H](O)[C@@H]3O)cc2)c1 | 72.5 | 0.37 | – | –
11 | NC(=O)Nc1csc(-c2ccc(O[C@H]3O[C@H](CO)[C@@H](O)[C@H](O)[C@@H]3O)cc2)c1 | – | 1 | – | –
12 | COC(=O)c1ccc(-c2ccc(O[C@H]3O[C@H](CO)[C@@H](O)[C@H](O)[C@@H]3O)cc2)cc1 | – | – | 3.99 | –
13 | COC(=O)c1cc(-c2ccc(O[C@H]3O[C@H](CO)[C@@H](O)[C@H](O)[C@@H]3O)cc2)ccn1 | 73.7 | 0.5 | – | –
14 | OC[C@H]1O[C@H](Oc2ccc3ccccc3c2)[C@@H](O)[C@@H](O)[C@@H]1O | 70.8 | – | 2.72 | –
15 | NC(=O)c1cccc(-c2ccc(O[C@H]3O[C@H](CO)[C@@H](O)[C@H](O)[C@@H]3O)cc2)c1 | 71.7 | – | 1 | –
16 | NCCNC(=O)c1cccc(-c2ccc(O[C@H]3O[C@H](CO)[C@@H](O)[C@H](O)[C@@H]3O)cc2)c1 | – | 3 | – | –
17 | O=C(c1cccc(-c2ccc(O[C@H]3O[C@H](CO)[C@@H](O)[C@H](O)[C@@H]3O)cc2)c1)N1CCNCC1 | – | 4 | – | –
18 | COC(=O)c1cccc(O[C@H]2O[C@H](CO)[C@@H](O)[C@H](O)[C@@H]2O)c1 | 70.8 | – | – | –
19 | COc1ccccc1-c1ccc(O[C@H]2O[C@H](CO)[C@@H](O)[C@H](O)[C@@H]2O)cc1 | 70.7 | – | – | –
20 | COC(=O)c1cccc(-c2ccc(O[C@H]3O[C@H](CO)[C@@H](O)[C@H](O)[C@@H]3O)c(Cl)c2)c1 | – | 0.03 | – | log Pe [4]: -4.29; IC50 (Escherichia coli [5]): 260 nM
21 | CN1CCN(C(=O)c2cccc(-c3ccc(O[C@H]4O[C@H](CO)[C@@H](O)[C@H](O)[C@@H]4O)cc3)c2)CC1 | – | 4 | – | –
22 | OC[C@H]1O[C@H](Oc2ccc(-c3ccccc3)cc2)[C@@H](O)[C@@H](O)[C@@H]1O | 71.2 | – | 3 | –
23 | COC(=O)c1cccc(-c2ccc(O[C@H]3O[C@H](CO)[C@@H](O)[C@H](O)[C@@H]3O)c(C(F)(F)F)c2)c1 | – | 0.03 | – | log Pe [4]: -3.91; IC50 (Escherichia coli [5]): 170 nM
24 | OCc1cccc(-c2ccc(O[C@H]3O[C@H](CO)[C@@H](O)[C@H](O)[C@@H]3O)cc2)c1 | 71.2 | – | 2.61 | –

Row | SMILES | Tm (Escherichia coli [2]) [°C] | EC>90 (Escherichia coli [6]) [µM] | Kd [7] [nM] | also measured
25 | COC(=O)c1cc(O[C@H]2O[C@H](CO)[C@@H](O)[C@H](O)[C@@H]2O)cc(C(=O)OC)c1 | 73.2 | – | 3.45 | –
26 | COc1cccc(-c2ccc(O[C@H]3O[C@H](CO)[C@@H](O)[C@H](O)[C@@H]3O)cc2)c1 | 71.8 | – | 1.25 | –
27 | COC(=O)c1cc(C(=O)OC)cc(-c2ccc(O[C@H]3O[C@H](CO)[C@@H](O)[C@H](O)[C@@H]3O)cc2)c1 | 72.5 | – | – | –
28 | O=C(O)c1cc(C(=O)O)cc(-c2ccc(O[C@H]3O[C@H](CO)[C@@H](O)[C@H](O)[C@@H]3O)cc2)c1 | 72.4 | – | 14.5 | –
29 | O=C(Nc1ccncc1)c1cccc(-c2ccc(O[C@H]3O[C@H](CO)[C@@H](O)[C@H](O)[C@@H]3O)cc2)c1 | – | 0.25 | – | –
30 | CNS(=O)(=O)c1cccc(-c2ccc(O[C@H]3O[C@H](CO)[C@@H](O)[C@H](O)[C@@H]3O)cc2)c1 | 72 | – | 0.49 | –
31 | OC[C@H]1O[C@H](OCc2ccccc2)[C@@H](O)[C@@H](O)[C@@H]1O | – | – | 43.7 | –
32 | O=C(O)c1cccc(-c2ccc(O[C@H]3O[C@H](CO)[C@@H](O)[C@H](O)[C@@H]3O)cc2)c1 | 70.9 | – | 2.21 | –
33 | O=C(NCCO)c1cccc(-c2ccc(O[C@H]3O[C@H](CO)[C@@H](O)[C@H](O)[C@@H]3O)cc2)c1 | – | 0.5 | – | –
34 | COC(=O)c1cccc(-c2ccc(O[C@H]3O[C@H](CO)[C@@H](O)[C@H](O)[C@@H]3O)cc2C(=O)OC)c1 | – | 1 | – | log Pe [4]: -4.08
35 | COC(=O)c1cccc(-c2ccc(O[C@H]3O[C@H](CO)[C@@H](O)[C@H](O)[C@@H]3O)c(OC)c2)c1 | – | 0.19 | – | IC50 (Escherichia coli [5]): 890 nM
36 | COC(=O)c1cccc(-c2ccc(O[C@H]3O[C@H](CO)[C@@H](O)[C@H](O)[C@@H]3O)c(F)c2)c1 | – | 0.75 | – | –
37 | O=c1[nH]ccc2ccc(-c3ccc(O[C@H]4O[C@H](CO)[C@@H](O)[C@H](O)[C@@H]4O)cc3)cc12 | – | 0.1 | – | –
38 | CNC(=O)c1cccc(-c2ccc(O[C@H]3O[C@H](CO)[C@@H](O)[C@H](O)[C@@H]3O)cc2)c1 | 73.4 | 0.5 | – | IC50 (Escherichia coli [5]): 1350 nM
39 | OC[C@H]1O[C@H](Oc2ccc(-c3cccc(C(F)(F)F)c3)cc2)[C@@H](O)[C@@H](O)[C@@H]1O | 68.3 | – | 1.56 | –
40 | OC[C@H]1O[C@H](Oc2ccc(-c3cccc4cnccc34)cc2)[C@@H](O)[C@@H](O)[C@@H]1O | – | 0.25 | – | –
41 | CNC(=O)c1cc(C(=O)NC)cc(-c2ccc(O[C@H]3O[C@H](CO)[C@@H](O)[C@H](O)[C@@H]3O)c(C)c2)c1 | 75.8 | 0.016 | – | Ratio (Mus musculus): 10; log Pe [4]: -8.46; IC50 (Escherichia coli [5]): 73 nM
42 | COC(=O)c1sc(-c2ccc(O[C@H]3O[C@H](CO)[C@@H](O)[C@H](O)[C@@H]3O)cc2)cc1NC(N)=O | – | 0.02 | – | –
43 | COC(=O)c1cccc(-c2ccc(O[C@H]3O[C@H](CO)[C@@H](O)[C@H](O)[C@@H]3O)c(C)c2)c1 | – | 0.12 | – | IC50 (Escherichia coli [5]): 330 nM
44 | OC[C@H]1O[C@H](Oc2ccccc2)[C@@H](O)[C@@H](O)[C@@H]1O | 68.9 | 30 | – | –
45 | CC(=O)Nc1cccc(-c2ccc(O[C@H]3O[C@H](CO)[C@@H](O)[C@H](O)[C@@H]3O)cc2)c1 | 72.3 | – | 1.14 | –
46 | CS(=O)(=O)Nc1cccc(-c2ccc(O[C@H]3O[C@H](CO)[C@@H](O)[C@H](O)[C@@H]3O)cc2)c1 | 70.9 | – | 2 | –
47 | COC(=O)c1ccc(-c2ccc(O[C@H]3O[C@H](CO)[C@@H](O)[C@H](O)[C@@H]3O)cc2)s1 | – | 1 | – | –
